Data set [1] is described as follows: Cardiotoxicity in conscious telemetered Beagle dog. The format is toxicity, Canis lupus familiaris.
Data set [2] is described as follows: Cardiotoxicity in conscious telemetered Beagle dog assessed as effect on left ventricular parameters at 0.5 to 30 mg/kg administered as single iv infusion for 2 hrs measured up to 48 hrs post dose by telemetry. The class given is toxicity, organism-based, Canis lupus familiaris. To be noted: in vivo. In a few lines:
(§1)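 Conscious beagle dogs were given the compound by intravenous infusion. Infusion was set to reach a target plasma concentration 100-fold above the predicted free human Cmax at the therapeutic dose, and cardiovascular parameters were recorded.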

Data set [3] can be described thus: Cardiotoxicity in conscious telemetered Beagle dog assessed as effect on body temperature at 0.5 to 30 mg/kg administered as single iv infusion for 2 hrs measured up to 48 hrs post dose by telemetry. The class given is toxicity, organism-based, Canis lupus familiaris. To be noted: in vivo. In a few lines:
as §1

The species entered for another data set is Homo sapiens. In words: Selectivity ratio of compound effect on activity at COX2 in human whole blood to IC50 for FLAP in human whole blood.

In the case of `Cc1cc(-c2ccc(C(=O)[C@@H]3CCCC[C@H]3C(=O)Nc3cnn4c3C(=O)NCC4)cc2)[nH]n1`, the Activity entry in data set [1], in data set [2] and in data set [3] was “Non-Toxic” each time.
For `Cc1cc(-c2ccc(C(=O)[C@@H]3CCCC[C@H]3C(=O)Nc3cnn(C)c3C(=O)NOC(C)(C)C)cc2)[nH]n1`, in the data set filed under Homo sapiens, the Selectivity ratio is more than 100.

The values above are taken from ChEMBL document CHEMBL4393654, “Discovery and Early Clinical Development of an Inhibitor of 5-Lipoxygenase Activating Protein (AZD5718) for Treatment of Coronary Artery Disease” (J Med Chem, 2019).
